# KCNK3 inh = human KCNK3 channel inhibitors, primary screen, CHO cells, FluxOR thallium flux, B-score | FluxOR fluorescence; active compounds read low | B-score at 10 µM | 340,000 compounds, 0.84% hits | AID 602410, 2012;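 active = B-score under library mean minus 4 SD, starting fluorescence ratio at most library mean plus 5 SD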;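 also: more negative B-score means stronger inhibition of thallium flux through KCNK3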
# KCNQ1 act = potentiators or activators of KCNQ1 channel, primary screen, cell-based, thallium flux, high-throughput; B-score at 10 µM; AID 2648, 2010; Potassium voltage-gated channel subfamily KQT member 1 (Homo sapiens), P51787; CHO-K1 KCNQ1, thallium flux FluxOR fluorescence; active compounds read high; 310,000 compounds, 0.35% hits;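 active = fluorescence ratio B-score, a plate-corrected score, at least three library SD, with initial intensity B-score within 5 SD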
#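 Test system: CHO-K1 cells stably expressing KCNQ1 / Medium: assay buffer / Also added: depolarizing K+/Tl+ stimulus, K2SO4 and Tl2SO4 each 12.5 mM in 5x stock / Incubation: 90 min dye loading and 20 min compound exposure, both at room temperature / Signal: thallium influx via FluxOR fluorescence, kinetic imaging / Evaluation: B score of baseline-normalized fluorescence ratio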
# KCNQ1 inh = inhibitors of human KCNQ1 channel, primary screen, cell-based, thallium flux, high-throughput | 310,000 compounds, 1.3% hits | CHO-K1 KCNQ1, FluxOR thallium flux fluorescence; active compounds read high | AID 2642, 2010 | Potassium voltage-gated channel subfamily KQT member 1 (Homo sapiens), P51787 | B-score at 10 µM;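 active = compounds whose thallium flux B-score, printed positive for inhibition, exceeds three library SD while starting fluorescence stays within three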;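 also: channel opened by potassium depolarization with thallium stimulus after 20 min compound exposure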
# KCNK9 inh = KCNK9 potassium channel inhibitors, primary screen, HEK293 cells, thallium flux. FluxOR thallium flux fluorescence; active compounds read low. B-score at 10 µM. 310,000 compounds, 1.2% hits. AID 488922, 2010;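 active = ratio B-score over 3 SD below the library mean, with starting fluorescence within 5 SD of its mean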;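 also: negative B-score means less thallium flux so channel inhibition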
# Target sequence (Q9NPC2 whole entry, looked up): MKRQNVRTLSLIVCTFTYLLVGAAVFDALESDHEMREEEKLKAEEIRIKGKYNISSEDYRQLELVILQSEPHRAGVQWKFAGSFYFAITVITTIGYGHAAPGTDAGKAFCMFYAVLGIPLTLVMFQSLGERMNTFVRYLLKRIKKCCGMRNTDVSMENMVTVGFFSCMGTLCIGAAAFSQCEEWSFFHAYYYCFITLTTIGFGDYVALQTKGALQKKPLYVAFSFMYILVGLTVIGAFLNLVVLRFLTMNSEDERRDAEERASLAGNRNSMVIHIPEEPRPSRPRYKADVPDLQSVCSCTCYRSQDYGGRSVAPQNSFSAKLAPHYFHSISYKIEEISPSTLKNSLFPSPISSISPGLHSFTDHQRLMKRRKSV
# Kir21 inh = inhibitors of mouse Kir2.1 inward-rectifier potassium channel; HEK293-Kir2.1, FluxOR thallium flux fluorescence; active compounds read low; B-score at 10 µM; 310,000 compounds, 0.85% hits; AID 1672, 2009;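 active = fluorescence ratio B-score at or below minus 3 SD of library scores, with starting-brightness B-score within 2 SD, cut at about -4.2 in these data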;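 also: channel flux triggered by added potassium and thallium sulfate stimulus; B-score of peak minus minimum fluorescence over baseline after thallium stimulus; more negative B-score means stronger Kir2.1 block with less thallium influx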
# hERG rescue = hERG rescue from dofetilide block, primary screen, cell-based, CHO-hERG, FluxOR thallium flux, dofetilide IC70. dofetilide IC70 present. activation (rescue from dofetilide block), less the hit threshold, % at 10 µM. 310,000 compounds, 0.51% hits. Voltage-gated inwardly rectifying potassium channel KCNH2 (Homo sapiens), Q12809. AID 1511, 2009;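 active = activation above the mean of controls blocked by dofetilide plus 5 SD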;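 also: thallium influx through hERG after potassium depolarization seen as dye fluorescence rise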
# An asterisk follows results filed as active; i = inactive; · = no result shown. This is a sample that favours compounds with a hit; in the whole collection about 3.8% have one here.
SMILES,KCNK3 inh,KCNQ1 act,KCNQ1 inh,KCNK9 inh,Kir21 inh,hERG rescue
COC(=O)C1=C(C(=O)OC)[C@@H]2N(C)c3ccc(OC)cc3[C@@]23C[C@@H](C(=O)OC)N(C(=O)c2cccs2)C3=N1,i,i,i,i,0.72,-4
CC12CCC(C(=O)N(CSC(=S)N/N=C\c3ccccc3Cl)C1=O)C2(C)C (configuration not stated),i,35*,i,i,-0.14,-6
CCOc1ccc(/C(O)=C2/C(=O)C(=O)N(CC3CCCO3)C2c2cccs2)cc1 (configuration not stated),i,i,i,i,-0.23,-3
Cc1ccc(S(=O)(=O)n2nccc2-c2c(-c3ccccc3)noc2C)cc1,i,i,i,-7.2*,0.47,-5
CCCCn1nnnc1SCC(=O)c1cc(Cl)ccc1OC,i,i,i,i,0.28,-11
CN(CC(=O)Nc1cccc(F)c1)CC(=O)Nc1cc(S(=O)(=O)N2CCOCC2)ccc1Cl,i,·,·,·,·,·
O=C1CSC(=S)N1/N=C/c1ccc(O)c(O)c1O,i,i,i,i,0.05,-2
COc1ccc(-c2oc(NC(=O)CSc3ncn[nH]3)c(C#N)c2-c2ccc(OC)cc2)cc1,-13*,i,i,i,0.08,-18
CSC1=NSC2=NC(=O)/C(=C\c3ccc(OC(=O)c4ccco4)cc3)C(=N)N12,i,i,i,i,-0.62,-12
CCOc1ccc(CCNC(=O)c2cc3c(s2)CS(=O)(=O)C3)cc1OCC,i,i,i,i,0.62,-10
CCCCn1nnc(NC(=O)c2ccc(-c3ccccc3[N+](=O)[O-])o2)n1,i,i,i,i,0.03,-31
CCCn1c(SC(C)C(=O)NC2CC2)nnc1-c1ccncc1 (configuration not stated),i,·,·,·,·,·
CC(=O)NC(CC(=O)OCc1ccc([N+](=O)[O-])cc1)c1ccccc1 (configuration not stated),i,i,i,i,-1.1,-3
COc1ccc(/C=C2\SC(=O)NC2=S)cc1OC,i,12*,i,i,-1.1,5.7*
COCCCNCCOc1ccc(C(C)(C)c2ccccc2)cc1,i,i,i,i,-13*,-10
CCOc1[nH]n(-c2ccccc2)c(=O)c1C=Nc1ccc(OC)cc1,i,i,i,i,-1.4,-10
Cc1ccc(CSCCNS(=O)(=O)c2ccc([N+](=O)[O-])cc2)cc1,i,i,i,i,-4.4*,-6
CCn1c(O)c(N=NC2=NC(=O)CS2)c2ccccc21,i,i,i,i,0.04,9.1*
Cn1nnnc1SC(C(=O)Nc1cccc(C(F)(F)F)c1)c1ccccc1 (configuration not stated),i,i,i,-7*,0.11,-11
Cc1cc2nc(N)sc2cc1[N+](=O)[O-],i,i,i,i,1.7,5.0*
CCOC(=O)CSc1cc(CSc2ccccc2)nc(-c2ccccc2)n1,i,i,i,-6.7*,1.5,-8
COc1cccc(/C=N/NC(=O)CNC(=O)C(c2ccccc2)c2ccccc2)c1O,i,i,i,i,-0.43,-2
CN1CC(c2ccccn2)C2(SC(=S)N(Cc3ccccc3)C2=O)C12C(=O)Nc1ccccc12 (configuration not stated),i,i,6*,i,-0.39,-11
CN1C(=O)/C(=C/C=C2\SCCN2C)SC1=S,·,i,i,i,0.06,-17
OCCC1CN(Cc2ccccc2OC2CCCC2)CCN1Cc1ccsc1 (configuration not stated),i,i,i,i,-4.5*,-9
SMILES,KCNK3 inh,KCNQ1 act,KCNQ1 inh,KCNK9 inh,Kir21 inh,hERG rescue
CN1CCCC(OC(=O)c2cc(Cl)cc(Cl)c2)C1 (configuration not stated),i,i,i,i,-4.3*,-13
CCOC(=O)c1c(-c2ccccc2)oc2ccc(O)c(CN3CCN(C)CC3)c12,i,i,i,i,-9.3*,-7
COc1ccc(NC2CCCN(C(=O)CSc3ccncc3)C2)cc1 (configuration not stated),i,i,i,i,-0.27,-8
Cc1ccc(NC(=O)CN2C(=O)S/C(=C\c3ccc(-c4cccc(C(=O)O)c4C)o3)C2=O)cc1,·,i,i,i,-10,15*
CC1CCCCC1NCC(=O)NCc1ccc(F)cc1 (configuration not stated),i,i,i,i,0.55,4.7*
Cc1cn(CC(=O)NCC2CCCO2)c(=O)[nH]c1=O (configuration not stated),i,·,·,·,·,·
COC(=O)N/N=C/c1cc(N=Nc2ccccc2Cl)ccc1O,i,i,i,-7.9*,0.74,-10
O=C(COC(=O)CCNS(=O)(=O)c1ccc2c(c1)OCCO2)NC1CCCc2ccccc21 (configuration not stated),i,i,i,i,-0.04,5.3*
O=C1CC(c2ccco2)CC(O)=C1C=Nc1cc(Cl)ccc1Cl (configuration not stated),i,i,i,i,0.04,-4
Clc1ccc(Cl)c(OCCN2CCCC2)c1,i,i,i,i,-0.28,-3
Cc1noc(NS(=O)(=O)c2ccc(NC(=O)C(Cl)(Cl)Cl)cc2)c1C,i,i,i,i,0.76,-6
O=C(COc1ccccc1Cl)NC(=S)Nc1ccccc1N1CCCC1,i,7*,i,-13*,-0.6,8.5*
O=C(NC(=S)NCc1ccc(-c2nc3ccccc3s2)cc1)c1ccco1,i,i,i,i,0.18,5.5*
CCCCN(C(=O)COC(=O)COc1c(C)cc(C)cc1C)c1c(N)n(CCC)c(=O)[nH]c1=O,i,i,i,i,1.5,-14
COc1ccccc1N(Cc1ccccc1)S(=O)(=O)c1cccc(C(=O)Nc2ccccn2)c1,i,i,i,i,-0.59,-11
O=C(NC12CC3CC(CC(C3)C1)C2)C12CC3CC(C1)CC(n1cnc(Cl)n1)(C3)C2,i,i,i,i,0.22,-4
CC(C)c1ccc(NC(=S)N(C)CCc2ccccn2)cc1,i,i,i,i,-1,29*
COC(=O)CN(c1nc(C)c(Br)c(OC)n1)S(=O)(=O)c1ccccc1,i,i,i,i,-5.5*,-9
C=CC[C@H]1CC(C)=C[C@H](CC=C)N1C(=O)c1cc(COc2ccccc2SC)on1,i,i,8*,i,-1.6,-13
O=C(CCCCCCCC(=O)c1ccccc1)c1ccccc1,i,i,7*,i,0.45,-6
COc1ccc(N2C(=O)C3CCCN3C2=O)cc1 (configuration not stated),i,i,i,i,0.78,4.9*
